Measured values of several laboratories.
Each line is one published result; the experiments were not run side by side.
Target: Tyrosine-protein kinase CSK (CSK, Homo sapiens, UniProt P41240)

Structure (SMILES) | read-out | action | method | concentration | measurement | value
N#CC1(c2ccccn2)CCN(Cc2cc(C(=O)O)c(=O)n3ccccc23)CC1 | cell-free assay | – | competition with immobilised ligand | 1 µM | remaining binding | 100%
CC(C)(C)c1cc(C=C(C#N)C#N)cc(Br)c1O | enzyme activity | inhibitor | – | 0.5 µM | remaining activity | 106%
Nc1ncc(-c2nc(N3CCOCC3)nc(N3CCOCC3)n2)c(C(F)F)n1 | binding | – | competition with immobilised ligand | 10 µM | remaining binding | 73%
Cn1cc(-c2cc(F)cc(N3CCn4c(cc5c4CCCC5)C3=O)c2CO)cc(Nc2ccc(N3CCN(C4COC4)CC3)cn2)c1=O | enzyme activity | inhibitor | – | 0.1 µM | inhibition | 12%
Cc1nn(C)cc1-c1nc2c(N3CCN(Cc4ccc(Cl)cc4)CC3)c(Cl)cnc2[nH]1 | binding | – | competition with immobilised ligand | 1 µM | remaining binding | 100%
O=c1[nH]c2ccccc2n1C1CCN(Cc2ccc(-c3[nH]c4cc5ncnc5cc4nc3-c3ccccc3)cc2)CC1 | enzyme activity | – | – | 0.5 µM | remaining activity | 101%
O=C(NCc1ncc(C(F)(F)F)cc1Cl)c1ccc2c(c1)C1(CCS(=O)(=O)CC1)[C@@H](C1CC1)N2S(=O)(=O)c1ccc(F)cc1 | cell-free assay | – | competition with immobilised ligand | 1 µM | remaining binding | 96%
Cn1cc(-c2cccc(N3CCc4c(sc5c4CC(C)(C)C5)C3=O)c2CO)cc(Nc2ccncn2)c1=O | enzyme activity | inhibitor | – | 1 µM | inhibition | 4%
COc1ncccc1-c1cnn2ccc(N3CCN(C(=O)OC(C)C)CC3)nc12 | binding | – | competition with immobilised ligand | 1 µM | remaining binding | 100%
